Assay results pooled from the literature.
Read-out: metabolic stability
Species: human

Compound | test system | conditions | quantity | result
COc1cc(OC)cc(N(CCNC(C)C)c2ccc3ncc(-c4cnn(C)c4)nc3c2)c1 | hepatocytes |  | hepatocyte CLint | 2.53 µL/min/10⁶ cells
CC(C)(C)[Si](C)(C)OCCN(c1ccc(F)cc1)c1c(-c2ccccn2)nc2ccccn12 | liver microsomes | 3 µM, pH 7.4 | microsomal CLint | > 300 µL/min/mg
C[C@H]1C[C@@H](N2C(=N)N[C@](C)(c3cccc(Nc4ccc(C5CC5)nc4)c3Cl)CC2=O)CCO1 | hepatocytes | 0.5 µM | hepatocyte CLint | 16 µL/min/10⁶ cells
c1ccc(C2CCN(c3nc(-c4cnn5c4CCCC5)nc4ccccc34)C2)nc1 (stereo not drawn) | liver microsomes |  | microsomal CLint | 176 µL/min/mg
NCc1ccccc1 | hepatocytes | 5 µM | hepatocyte CLint | 16.7 µL/min/10⁶ cells
COc1ccnc(-c2nc3ccc(OC)cn3c2Nc2ccc(F)cc2)c1 | liver microsomes | 3 µM, pH 7.4 | microsomal CLint | 240 µL/min/mg
c1ccc(-c2nc(Nc3ccn4nccc4c3)c3ccccc3n2)nc1 | liver microsomes |  | microsomal CLint | 120 µL/min/mg
CNS(=O)(=O)Cc1ccc2[nH]cc(CCN(C)C)c2c1 | hepatocytes | 5 µM | hepatocyte CLint | 2.8 µL/min/10⁶ cells
C[C@H]1C[C@@H](N2C(=N)N[C@](C)(c3cccc(NC(=O)c4cccc(C#N)c4)c3Cl)CC2=O)CCO1 | hepatocytes | 0.5 µM | hepatocyte CLint | 5 µL/min/10⁶ cells
Fc1ccc(Nc2nc(-c3ccccn3)nc3ccccc23)cc1 | liver microsomes |  | microsomal CLint | 67 µL/min/mg
COc1ccc(-c2nc3ccc(OC)cn3c2Nc2ccc(F)cc2)nc1 | liver microsomes | 3 µM, pH 7.4 | microsomal CLint | 44 µL/min/mg
c1ccc(CCNc2nc(-c3ccccn3)nc3ccccc23)nc1 | liver microsomes |  | microsomal CLint | 42 µL/min/mg
C=CC(=O)Nc1cc(Nc2nccc(Nc3cc(Cl)c(F)cc3C(C)(C)O)n2)c(OC)cc1N1CC[C@@H](N(C)C)C1 | hepatocytes |  | hepatocyte CLint | 3.3 µL/min/10⁶ cells
C[C@@H](N)c1cc(Cl)ccc1Cn1c(=S)[nH]c(=O)c2[nH]ccc21 | hepatocytes |  | hepatocyte CLint | < 1 µL/min/10⁶ cells
COc1ccnc(-c2nc3ccccn3c2Nc2ccc(F)cc2)c1 | liver microsomes | 3 µM, pH 7.4 | microsomal CLint | 120 µL/min/mg
CCCN(CCC)CCc1cccc2c1CC(=O)N2 | hepatocytes | 1 µM | hepatocyte CLint | 1.7 µL/min/10⁶ cells
CN(c1ccc(F)cc1)c1c(-c2cc(Cl)ccn2)nc2ccccn12 | liver microsomes | 3 µM, pH 7.4 | microsomal CLint | 190 µL/min/mg
Fc1ccccc1Nc1nc(-c2ccccn2)nc2ccccc12 | liver microsomes |  | microsomal CLint | 88 µL/min/mg
Fc1ccc(Nc2c(-c3cccnn3)nc3ccccn23)cc1 | liver microsomes | 3 µM, pH 7.4 | microsomal CLint | 64 µL/min/mg
N#Cc1ccccc1-c1nc(N2CCC(c3ccccn3)C2)c2ccccc2n1 (stereo not drawn) | liver microsomes |  | microsomal CLint | 350 µL/min/mg
O=c1[nH]c(=S)n(Cc2ccc(Cl)cc2CNCC(F)(F)F)c2cc[nH]c12 | hepatocytes |  | hepatocyte CLint | 4.3 µL/min/10⁶ cells
